Measured values: ChEMBL document CHEMBL5154634, “A Modular Synthetic Route Involving N-Aryl-2-nitrosoaniline Intermediates Leads to a New Series of 3-Substituted Halogenated Phenazine Antibacterial Agents” (J Med Chem, 2021)
Values after ≈ are worked out from the molar mass of the structure shown. Active and inactive are the calls of the source. No cut-off for these calls is given here.

Legend:
Staphylococcus aureus [1] = experiment: Antibacterial activity against methicillin-resistant Staphylococcus aureus BAA-1707 assessed as bacterial growth inhibition incubated for 16 hrs by broth microdilution susceptibility test; format: functional
How it was run: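 CLSI broth microdilution with 11 twofold dilutions (0.05–50 μM). About 10^5 cells per well from a log-phase culture. DMSO vehicle up to 0.5% v/v. At least three independent experiments.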

Enterococcus faecalis [2] = experiment: Antibacterial activity against Enterococcus faecalis OG1RF ATCC 47077 assessed as bacterial growth inhibition incubated for 16 hrs by broth microdilution susceptibility test; format: functional
[3] = test system: Mycobacterium tuberculosis; experiment: Antibacterial activity against Mycobacterium tuberculosis H37Ra ATCC 25177 assessed as bacterial growth inhibition incubated for 7 days by absorbance based analysis; format: functional; conditions: H37Ra ATCC 25177, 168 h, time 7 day
How it was run: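 H37Ra grown 2 weeks in Middlebrook 7H9, then diluted to OD600 0.01. Compounds added in twofold dilutions, final 0.024–50 μM, with 0.5% DMSO and streptomycin as positive control. Incubated 7 days at 37 °C. MIC is the lowest concentration with no growth, with OD600 recorded. At least three independent experiments.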

[4] = test system: Mycobacterium tuberculosis; experiment: Antibacterial activity against Mycobacterium tuberculosis CDC1551 assessed as bacterial growth inhibition incubated for 5 days by luminescence based analysis; format: functional; conditions: CDC1551, 120 h, time 5 day
How it was run: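 Bioluminescent Mtb-lux CDC1551 reporter grown in Middlebrook 7H9 with 0.05% Tween 80, 10% OADC and kanamycin to OD600 0.4–0.8, then diluted to OD600 0.02. Added to twofold drug dilutions (0.003–200 μM). Incubated 5 days at 37 °C, 5% CO2. Luminescence read against 1% DMSO and 10 μM rifampicin controls to give % growth inhibition. MIC taken from a modified Gompertz fit.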

HeLa = experiment: Cytotoxicity against human HeLa cells assessed as reduction in cell viability incubated for 24 hrs by LDH release assay; format: toxicity, cell-based
How it was run: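 HeLa cells in DMEM with 10% FBS, treated at 70–80% confluence with 25, 50 and 100 μM for 24 h. LDH in supernatant measured by 30 min reaction at room temperature, then stop solution and absorbance at 490 nm. Controls: 2% Triton X-100 (maximum), medium only, DMSO vehicle. Three independent experiments.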

J774 = experiment: Cytotoxicity against mouse J774 cells assessed as reduction in cell viability […] by Alamar blue assay; format: toxicity, cell-based
HepG2 = experiment: Cytotoxicity against human HepG2 cells assessed as reduction in cell viability […] by Alamar blue assay; format: toxicity, cell-based
Staphylococcus aureus [5] = experiment: Bactericidal activity against methicillin-resistant Staphylococcus aureus BAA-1707 planktonic cells assessed as planktonic eradication incubated for 24 hrs followed by incubation for overnight in fresh medium by Calgary biofilm device assay; format: functional
How it was run: (§1)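 Calgary biofilm device. Biofilms grown 24 h at 37 °C in TSB with 0.5% glucose, then challenged 24 h with twofold compound dilutions. 20 μL of challenge medium transferred into fresh TSB with 0.5% glucose and incubated overnight at 37 °C. MBC is the concentration with no visible turbidity. At least three independent experiments.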

Staphylococcus aureus [6] = experiment: Antibiofilm activity against methicillin-resistant Staphylococcus aureus BAA-44 biofilms assessed as biofilm eradication incubated for 24 hrs followed by incubation for 24 hrs in fresh medium by Calgary biofilm device assay; format: functional
How it was run: (§2)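 Calgary biofilm device. Mid-log culture diluted 1000-fold in TSB with 0.5% glucose; biofilms grown on pegs 24 h at 37 °C. Pegs washed and challenged with twofold compound dilutions for 24 h at 37 °C, then moved to fresh medium for 24 h. MBEC is the lowest concentration leaving wells non-turbid. At least three independent experiments.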

[7] = test system: Staphylococcus epidermidis; experiment: Bactericidal activity against methicillin-resistant Staphylococcus epidermidis ATCC 35984 planktonic cells assessed as planktonic eradication incubated for 24 hrs followed by incubation for overnight in fresh medium by Calgary biofilm device assay; format: functional; how it was run: as §1
[8] = test system: Staphylococcus epidermidis; experiment: Antibiofilm activity against methicillin-resistant Staphylococcus epidermidis ATCC 35984 biofilms assessed as biofilm eradication incubated for 24 hrs followed by incubation for 24 hrs in fresh medium by Calgary biofilm device assay; format: functional; how it was run: as §2
Enterococcus faecium [9] = experiment: Bactericidal activity against methicillin-resistant vancomycin-resistant Enterococcus faecium ATCC 700221 planktonic cells assessed as planktonic eradication incubated for 24 hrs followed by incubation for overnight in fresh medium by Calgary biofilm device assay; format: functional; how it was run: as §1
Enterococcus faecium [10] = experiment: Antibiofilm activity against methicillin-resistant vancomycin-resistant Enterococcus faecium ATCC 700221 biofilms assessed as biofilm eradication incubated for 24 hrs followed by incubation for 24 hrs in fresh medium by Calgary biofilm device assay; format: functional; how it was run: as §2
Enterococcus faecalis [11] = experiment: Bactericidal activity against […] Enterococcus faecalis OG1RF ATCC 47077 planktonic cells assessed as planktonic eradication incubated for 24 hrs followed by incubation for overnight in fresh medium by Calgary biofilm device assay; format: functional
How it was run: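 Calgary biofilm device in BHI. Biofilms grown 24 h at 37 °C and challenged 24 h with twofold compound dilutions. Challenge medium subcultured 1:10 into fresh BHI overnight at 37 °C. MBC is the concentration with no turbidity. At least three independent experiments.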

Enterococcus faecalis [12] = experiment: Antibiofilm activity against Enterococcus faecalis OG1RF ATCC 47077 biofilms assessed as biofilm eradication incubated for 24 hrs followed by incubation for 24 hrs in fresh medium by Calgary biofilm device assay; format: functional
How it was run: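 Calgary biofilm device. Biofilms grown 24 h at 37 °C in BHI from mid-log culture diluted 1000-fold. Pegs washed and then challenged 24 h with twofold serial dilutions. Pegs moved to fresh BHI for 24 h recovery. MBEC = lowest concentration leaving no turbidity; at least three independent experiments.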

Erythrocyte = experiment: Hemolytic activity against human RBC at 200 uM measured after 1 hr; format: toxicity, cell-based
How it was run: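 2% hRBCs exposed to compound at 200 μM final, added from DMSO stock, for 1 h at 37 °C. Supernatant OD read at 405 nm. Hemolysis normalized between DMSO (0%) and Triton X (100%); three independent experiments.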

Staphylococcus aureus [13] = experiment: Induction of iron starvation in methicillin-resistant Staphylococcus aureus BAA-1707 biofilms assessed as upregulation of sfaA gene expression at 1 uM incubated for 4 hrs by RT-qPCR analysis; format: functional
How it was run: (§3)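 MRSA BAA-1707 grown in TSB with 0.5% glucose to OD600 ~0.8–1.0, then biofilms formed 20 h at 37 °C statically in gelatin-coated 24-well plates. Biofilms treated 4 h at 37 °C with compound (1 μM or 1/10 MBEC) or DMSO vehicle. RNA extracted; only RIN ≥7 samples used. One-step SYBR RT-qPCR; ΔCT normalised to ptaA. Three independent experiments.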

Staphylococcus aureus [14] = experiment: Induction of iron starvation in methicillin-resistant Staphylococcus aureus BAA-1707 biofilms assessed as upregulation of sfaA gene expression at 1/10XMBEC incubated for 4 hrs by RT-qPCR analysis; format: functional; how it was run: as §3
Staphylococcus aureus [15] = experiment: Induction of iron starvation in methicillin-resistant Staphylococcus aureus BAA-1707 biofilms assessed as upregulation of sbnC gene expression at 1 uM incubated for 4 hrs by RT-qPCR analysis; format: functional; how it was run: as §3
Staphylococcus aureus [16] = experiment: Induction of iron starvation in methicillin-resistant Staphylococcus aureus BAA-1707 biofilms assessed as upregulation of sbnC gene expression at 1/10XMBEC incubated for 4 hrs by RT-qPCR analysis; format: functional; how it was run: as §3
Staphylococcus aureus [17] = experiment: Induction of iron starvation in methicillin-resistant Staphylococcus aureus BAA-1707 biofilms assessed as upregulation of isdB gene expression at 1 uM incubated for 4 hrs by RT-qPCR analysis; format: functional; how it was run: as §3
Staphylococcus aureus [18] = experiment: Induction of iron starvation in methicillin-resistant Staphylococcus aureus BAA-1707 biofilms assessed as upregulation of isdB gene expression at 1/10XMBEC incubated for 4 hrs by RT-qPCR analysis; format: functional; how it was run: as §3
Staphylococcus aureus [19] = experiment: Induction of iron starvation in methicillin-resistant Staphylococcus aureus BAA-1707 biofilms assessed as upregulation of MW0695 gene expression at 1 uM incubated for 4 hrs by RT-qPCR analysis; format: functional; how it was run: as §3
Staphylococcus aureus [20] = experiment: Induction of iron starvation in methicillin-resistant Staphylococcus aureus BAA-1707 biofilms assessed as upregulation of MW0695 gene expression at 1/10XMBEC incubated for 4 hrs by RT-qPCR analysis; format: functional; how it was run: as §3
[21] = Binding affinity to Fe2+ assessed as compound-Fe2+ complex formation by UV-vis spectroscopy

With Oc1c(Br)c(Cl)c(Br)c2nc3ccccc3nc12 the MIC (Staphylococcus aureus [1]) was 0.15 µM (≈ 0.0583 µg/mL), the MIC (Enterococcus faecalis [2]) was 3.13 µM (≈ 1.22 µg/mL) and the MIC [3] was 6.25 µM (≈ 2.43 µg/mL). The MIC [4] was 4.37 µM (≈ 1.7 µg/mL), the IC50 (HeLa) was > 100 µM and the IC50 (J774) was > 200 µM. For the same molecule, the IC50 (HepG2) was > 200 µM, the MBC (Staphylococcus aureus [5]) was 50 µM (≈ 19.4 µg/mL) and the MBEC (Staphylococcus aureus [6]) was 75 µM. It also gave an MBC [7] of 12.5 µM (≈ 4.86 µg/mL), an MBEC [8] of 25 µM and an MBC (Enterococcus faecium [9]) of 4.69 µM (≈ 1.82 µg/mL). The MBEC (Enterococcus faecium [10]) was 2.35 µM, the MBC (Enterococcus faecalis [11]) was 75 µM (≈ 29.1 µg/mL) and the MBEC (Enterococcus faecalis [12]) was >200 µM. For the same molecule, the Activity (Erythrocyte) was “<= 1%”, the Activity (Staphylococcus aureus [13]) was “Active” and the Activity (Staphylococcus aureus [14]) was “Active”. The Activity (Staphylococcus aureus [15]) was “Active”, the Activity (Staphylococcus aureus [16]) was “Active” and the Activity (Staphylococcus aureus [17]) was “Active”. The Activity (Staphylococcus aureus [18]) was “Active”, the Activity (Staphylococcus aureus [19]) was “Active” and the Activity (Staphylococcus aureus [20]) was “Active”. The Activity [21] was “Active”.
